# GSIS activator – GLuc luminescence reporter in INS-1E cells, primary screen for activators of glucose-dependent secretion of insulin; INS-1E GLuc reporter insulin secretion, 2-3 h; activation, % at 16.6 µM; hit rate 0.61% among 370,000; AID 743287;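 active means lowest replicate activation of at least 40%, so every replicate reaches that level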
# PGC1a acetyl inh – lowers PGC1a acetylation signal in U2OS cells; AlphaScreen anti-acetyl-lysine; with virally co-expressed GCN5 acetyltransferase; hit rate 0.17% among 350,000; inhibition, % at 15.6 µM;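 active means every replicate shows inhibition of at least 40%; inconclusive means mean inhibition at least 40% but some replicate below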
# PAX8 reporter – PAX8 transcriptional activity inhibition | RMG-I TPO-luciferase reporter, SteadyGlo, 24 h | inhibition, % at 12.6 µM | hit rate 1.2% among 360,000;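 active means mean replicate inhibition at least 60% with every replicate also reaching 60%; inconclusive means only one of the two criteria is met; inactive means mean below 60% and not all replicates reaching 60%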;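 further: luciferase light reporting Pax8 driven TPO promoter activity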
# Xi reactivation – X-chromosome reactivation activator; activation, % at 7.58 µM; XiGFP mouse fibroblasts, % GFP-positive cells imaging, 3 d; cells co-treated with 5-aza-dC sensitizer; scaled so ellipticine positive control = 100%; hit rate 0.055% among 360,000; AID 743238;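 active means mean normalized replicate activation at least 10% and every replicate at or above 10%; inconclusive means only one of the two criteria met; inactive means mean below 10% and not all replicates reach 10%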
#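 Assay system – SV40-immortalized XiGFP fibroblast cells, line 68-5-11 · Buffer or medium – DMEM supplemented with 5-aza-dC as sensitizing agent · Dosing – one concentration, pinned · Benchmarks – positive control ellipticine, 6 µM final · Times – 3 days compound exposure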
# EWS-Fli block – inhibitors of EWS/Fli oncoprotein transcriptional activity. A673 NR0B1-luciferase reporter, viability-normalised. inhibition, % at 12.6 µM. hit rate 0.67% among 350,000;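 active means mean inhibition of at least 50% after viability correction, with every replicate also passing that limit; inconclusive means mean reaches 50% but only one of two replicates passes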;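 further: firefly luciferase signal divided by Alamar Blue viability fluorescence both relative to DMSO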
# MLL AF4-AF9 inh – inhibitors of human MLL-AF4/AF9 interaction | inhibition, % at 10 µM | AlphaScreen, biotin-AF4 peptide binding to FLAG-AF9 | AID 651704 | hit rate 0.47% among 350,000 | P42568;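 active means every replicate reaching a set inhibition limit, whatever the replicate mean, cut at about 25% in these data; inconclusive means mean inhibition reaches that limit but some replicates miss it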
# Target sequence (P42568 whole entry, looked up): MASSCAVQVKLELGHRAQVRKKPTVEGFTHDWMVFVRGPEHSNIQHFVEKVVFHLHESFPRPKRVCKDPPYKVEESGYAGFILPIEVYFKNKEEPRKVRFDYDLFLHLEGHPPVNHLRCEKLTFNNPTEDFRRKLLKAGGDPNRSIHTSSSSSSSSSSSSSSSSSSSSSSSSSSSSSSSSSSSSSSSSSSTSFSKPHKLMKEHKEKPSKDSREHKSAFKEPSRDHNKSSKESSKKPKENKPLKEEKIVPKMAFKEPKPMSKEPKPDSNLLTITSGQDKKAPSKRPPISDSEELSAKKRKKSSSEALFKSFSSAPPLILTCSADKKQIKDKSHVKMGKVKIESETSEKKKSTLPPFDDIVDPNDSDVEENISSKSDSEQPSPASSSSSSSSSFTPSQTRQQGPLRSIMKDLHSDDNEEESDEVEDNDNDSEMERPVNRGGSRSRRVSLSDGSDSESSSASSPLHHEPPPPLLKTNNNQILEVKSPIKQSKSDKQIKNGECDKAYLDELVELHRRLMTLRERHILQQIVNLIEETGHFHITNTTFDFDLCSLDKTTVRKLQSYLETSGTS
# A number is an active result; . = inactive; ? = inconclusive; / = no result shown. Compounds with a hit are over-represented: about 2.1% of the library has one in this group of screens.
SMILES,GSIS activator,PGC1a acetyl inh,PAX8 reporter,Xi reactivation,EWS-Fli block,MLL AF4-AF9 inh
COc1ccc2c3c(n(C)c2c1)[C@@H](CO)N(Cc1ccccc1F)CC31CCN(C(C)=O)CC1,.,/,/,.,/,/
N#Cc1ccc(-c2ccc3c(c2)[C@H]2[C@H](CCN2C(=O)C2CCC2)[C@H](CO)N3)cc1,.,.,.,.,.,.
COc1cccc(CN2CCC(CO)(CC3CCCCO3)CC2)c1 (centres undefined),.,100,.,.,.,.
Cc1ccc(/C=C/c2ccc3cccc(O)c3n2)s1,.,/,.,.,.,42
Cc1cccc(OCC(=O)N(C)c2c(N)n(Cc3ccccc3)c(=O)[nH]c2=O)c1C,.,.,.,140,.,.
CCOC(=O)Cn1c(=NC(=O)c2cccs2)sc2cc(C(=O)OC)ccc21,90,/,.,.,/,/
C[C@@H]1CCCCO[C@@H](CN(C)Cc2ccc(C(F)(F)F)cc2)[C@H](C)CN([C@@H](C)CO)C(=O)c2cc(NS(=O)(=O)c3ccc(Cl)cc3)ccc2O1,.,.,103,.,.,.
CCCN1CCN(C(=O)Cn2c(=O)oc3cc(S(=O)(=O)NCc4ccccc4)ccc32)CC1,.,.,.,.,.,.
COc1cccc(S(=O)(=O)Nc2ccc3c(c2)[C@H]2C[C@@H](CC(=O)N[C@@H](C)c4ccccc4)O[C@H](CO)[C@H]2O3)c1,.,.,.,.,.,.
CCCN1C[C@@H](C)[C@@H](OC)CN(C)C(=O)c2ccc(NC(=O)c3ccccc3)cc2OC[C@H]1C,.,.,/,.,.,.
O=C(C[C@@H]1C=C[C@@H](NC(=O)c2ccccc2)[C@@H](CO)O1)NCCc1ccncc1,.,.,.,.,.,.
Cc1cc(C(=O)Nc2ccc3c(c2)C(=O)N(C)[C@@H]2CC[C@H](CC(=O)NCc4ccc(-c5ccccc5)cc4)O[C@H]2CO3)no1,/,/,80,/,57,.
COc1ccc(CN2CC3(C2)CN(Cc2ccc4c(c2)OCO4)[C@@H](CO)c2[nH]c4cc(OC)ccc4c23)cc1,.,.,/,.,.,50
CC1CC(=O)c2c(cc3c(-c4c(O)cc(O)c5c(O)c6c(cc45)OC(C)CC6=O)c(O)cc(O)c3c2O)O1 (centres undefined),/,63,/,/,/,/
C[C@H]1CCCCO[C@H](CN(C)Cc2ccncc2)[C@@H](C)CN([C@@H](C)CO)C(=O)c2cc(NC(=O)Nc3ccc(C(F)(F)F)cc3)ccc2O1,.,.,.,.,.,.
CCc1cnc(N2[C@@H](C#N)[C@@H](c3ccc(C#CC(C)C)cc3)[C@@H]2CO)s1,.,.,113,.,.,.
Cc1ccccc1CN1C(=O)c2ccccc2C1c1nnnn1-c1ccc2c(c1)OCCO2 (centres undefined),.,/,.,.,61,.
O=C1C2=C(NC(=S)NC2c2ccc(Cl)cc2)NC(c2ccc(Cl)cc2)N1c1ccc(Cl)cc1 (centres undefined),/,.,.,/,/,/
O=C(NCC[C@@H]1CC[C@@H](NS(=O)(=O)c2ccc(Oc3ccccc3)cc2)[C@@H](CO)O1)C1CC1,.,.,.,.,.,.
CC1(C)Cc2ccccc2C(CSc2ccccc2C(=O)O)=N1,.,.,.,.,.,.
Cc1ccccc1-n1c(SCC(=O)c2c(N)n(C)c(=O)n(C)c2=O)nnc1-c1cccnc1,.,/,.,.,.,.
C/C(=N\N1CCN(C2c3ccccc3-c3ccccc32)CC1)c1cccnc1,/,.,/,/,/,/
C[C@H](CO)N1C[C@H](C)[C@@H](CN(C)CC2CC2)OCCCC[C@H](C)Oc2ccc(NC(=O)Nc3ccc4c(c3)OCO4)cc2C1=O,.,.,.,.,/,29
CNC1CCc2cc(OC)c(OC)c(OC)c2-c2ccc(SC)c(=O)cc21 (centres undefined),.,/,72,.,.,.
O=C(NCc1ccccc1)c1cccc2c1C(=O)c1ccc(/C=C/c3ccccc3)cc1S2(=O)=O,.,.,.,18,.,/
SMILES,GSIS activator,PGC1a acetyl inh,PAX8 reporter,Xi reactivation,EWS-Fli block,MLL AF4-AF9 inh
CCCCC(=O)Nc1ccc(C(=O)NNC(=O)c2ccc(C)c(Br)c2)cc1,63.8,.,.,.,/,/
C[C@@H]1CN([C@H](C)CO)C(=O)c2cc(NC(=O)c3ccccc3)ccc2O[C@@H](C)CCCCO[C@H]1CN(C)Cc1ccc(C(F)(F)F)cc1,.,.,98.9,.,.,.
O=S(=O)(c1ccc(-c2csc(Nc3ccc(Br)cc3)n2)cc1)N1CCCC1,88.9,/,.,.,/,/
COC1C(CO)OC(n2c3c(Cl)cccc3c3c4c(c5c6cccc(Cl)c6[nH]c5c32)C(=O)NC4=O)C(O)C1O (centres undefined),.,.,113,23,56,.
CN(C)c1ccc2c(c1)[C@@H]1C[C@@H](CC(=O)NCc3cccc(F)c3)O[C@@H](CO)[C@@H]1O2,.,.,.,.,.,.
CC(=O)c1cccc(-c2ccnc3c2CC(C(=O)NCc2ccccc2)O3)c1 (centres undefined),.,/,82.8,.,63.1,.
CC(=O)Nc1cc2c3c(cccc3c1)-c1ccccc1-2,.,.,.,100,.,.
Cc1ccc(S(=O)(=O)N2C[C@@H](O)COC[C@H]3O[C@H](CC(=O)NCC4CCCCC4)CC[C@@H]32)cc1,.,.,.,.,.,30
O=C(O)c1ccc(N=Nc2c(O)[nH]c3ccccc23)cc1,/,49,.,.,.,.
COc1ccc2c3c([nH]c2c1)[C@H](CO)N(C(=O)Nc1ccc(F)cc1)CC31CCN(Cc2cc(-c3ccccc3)on2)CC1,.,/,/,.,.,.
CC(C)NC(=O)Nc1cccc2c1O[C@@H](CN(C)C(=O)Nc1ccc3c(c1)OCO3)[C@H](C)CN([C@H](C)CO)C2=O,.,.,/,.,.,.
CCC(=O)N1CC2(CCN(Cc3ccncc3)CC2)c2c(n(C)c3cc(OC)ccc23)[C@H]1CO,.,.,/,.,.,.
CCOC(=O)c1cnc2ccc(OCC)cc2c1N1CCN(c2ccccc2)CC1,71.0,.,.,/,/,/
CN(C)c1ccc(NC(=O)CN2CCC(NC(=O)C3CCCCC3)CC2)cc1,.,/,.,.,.,51
CCS(=O)(=O)N1CC2(CN(Cc3ccc4c(c3)OCO4)[C@@H](CO)c3[nH]c4cc(OC)ccc4c32)C1,.,/,/,.,/,/
